Measured values as given in article PMC3166234 (Analytical biochemistry, 2011).

Biological target: PFKFB3 2-kinase (Homo sapiens, UniProt Q16875)
Assay: Steady-state inhibition kinetics of the PFKFB3 2-kinase
Assay type: biochemical
Method in brief: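 Recombinant human PFKFB3 2-kinase run in a two-step assay. F-2,6-P2 is first made with enzyme in TES pH 8.0, DTT, MgCl2 and Tween at 25°C, then stopped with KOH and neutralised. The product then allosterically activates PPi:PFK in an aldolase/TIM/GDH–NADH coupled system, read as A340 over 30 min. F-6-P, ATP and/or inhibitor concentrations are varied to define the inhibition type.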

PFKFB3 2-kinase, sequence (Q16875 whole entry): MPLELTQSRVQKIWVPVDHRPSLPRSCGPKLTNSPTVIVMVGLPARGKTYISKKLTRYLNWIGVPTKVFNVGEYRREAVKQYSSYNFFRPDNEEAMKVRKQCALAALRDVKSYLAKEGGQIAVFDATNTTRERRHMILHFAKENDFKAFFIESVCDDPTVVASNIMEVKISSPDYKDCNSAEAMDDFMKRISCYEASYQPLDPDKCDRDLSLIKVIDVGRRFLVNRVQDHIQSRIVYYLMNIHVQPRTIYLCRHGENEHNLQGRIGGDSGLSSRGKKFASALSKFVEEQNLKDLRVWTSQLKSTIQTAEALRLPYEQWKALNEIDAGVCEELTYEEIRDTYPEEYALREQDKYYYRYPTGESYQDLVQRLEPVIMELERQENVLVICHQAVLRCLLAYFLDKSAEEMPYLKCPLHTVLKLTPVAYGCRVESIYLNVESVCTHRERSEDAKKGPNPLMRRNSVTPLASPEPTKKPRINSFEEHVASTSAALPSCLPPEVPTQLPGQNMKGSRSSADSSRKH

- type of inhibition against ATP (ATP varied): uncompetitive
- type of inhibition against F-6-P (F-6-P varied): competitive
SMILES: CCOC(=O)/C=C(/C)Sc1cc(O)c2ccccc2c1O [NSC278631]
